Source: PubChem BioAssay (several laboratories)
Sampled rows, rich in hits. Any-hit rate of the full collection: about 2.6%.
Platelet DG rel = platelet dense granule release activity | AID 1663 | inhibition, %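 (compounds screened at 7.5 µM in platelet-rich plasma)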 | 300,000 tested, 0.22% active | human platelet-rich plasma, SFLLRN dense granule ATP release, luminescence;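 active = mean replicate score, as percent of positive control, at or above 50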
SENP8 block-1 = inhibitors of human SENP8 protease; AID 2540; 330,000 tested, 1.2% active; purified SENP8, Z-RLRGG-aminoluciferin cleavage, luminescence; Q96LD8; inhibition, % at 10 µM; in the data active = inhibition above about 50%
SENP1 inh = blocks the human SENP1 SUMO protease catalytic domain; Q9P0U3; recombinant SENP1 catalytic domain, CyPet-SUMO1-YPet FRET cleavage; inhibition, % at 10 µM; 360,000 tested, 0.21% active;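 active = inhibition at least 30% at 10 µM, raw YFP signal under a set limit, fluorescence ratio 0.5 to 1.5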;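 also: 0% = enzyme with DMSO and 100% = no enzyme wells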
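Assay system: hSENP1 catalytic domain, recombinant. Amount: SENP1 enzyme, 20 pM final. Schedule: 50 min reaction, RT, dark. Technique: FRET, CFP and YFP emission. Control set: no-enzyme wells low, DMSO-plus-enzyme wells high control.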
SENP8 block-2 = blocks human SENP8 cleavage of Nedd8 substrate; 360,000 tested, 0.64% active; recombinant SENP8, Nedd8 substrate fluorescence; Q96LD8; inhibition, % at 20 µM; AID 602440; in the data active = inhibition mostly above about 40%, no sharp cut-off; inactive = mostly below about 27%
SENP6 inh = blocks the human protease SENP6 | Q9GZR1 | Recombinant SENP6 catalytic domain, aminoluciferin luminescence | inhibition, % at 10 µM | 330,000 tested, 1.8% active;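 active = inhibition above about 50% at the single tested dose, limit read from the data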;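 also: plate controls were DMSO wells with enzyme for no effect and DMSO wells lacking enzyme for full effect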
SENP7 inh = inhibitors of human SENP7 protease; 330,000 tested, 1.5% active; inhibition, % at 5 µM; recombinant SENP7, Z-RLRGG-aminoluciferin luminescence, 40 min; AID 434973; Q9BQF6;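 active = inhibition above about 50% at the single test dose, limit read from the data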;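 also: plate controls were DMSO with enzyme for no effect and no enzyme buffer wells for full effect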
Target sequence (Q9BQF6 706-1050 limits assumed): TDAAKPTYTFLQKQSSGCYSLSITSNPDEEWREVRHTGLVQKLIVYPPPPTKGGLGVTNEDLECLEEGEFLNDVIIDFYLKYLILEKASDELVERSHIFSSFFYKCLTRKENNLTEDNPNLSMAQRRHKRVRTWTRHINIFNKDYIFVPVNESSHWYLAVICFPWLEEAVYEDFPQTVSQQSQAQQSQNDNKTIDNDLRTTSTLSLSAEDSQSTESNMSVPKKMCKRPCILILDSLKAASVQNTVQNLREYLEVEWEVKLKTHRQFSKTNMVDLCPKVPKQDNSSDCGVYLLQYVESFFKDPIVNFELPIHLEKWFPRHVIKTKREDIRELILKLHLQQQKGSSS
SENP8 confirm = human SENP8 inhibition, confirmed | shares compounds with SENP7 inh | Recombinant SENP8, Z-RLRGG-aminoluciferin luminescence, 60 min | inhibition, % at 12.5 µM | 6,200 tested, 40% active | AID 488912;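 active = mean inhibition across replicates above about 50%, limit read from the data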
SENP6 confirm = confirmation of human SENP6 protease inhibitors; shares compounds with SENP7 inh; recombinant SENP6, Z-RLRGG-aminoluciferin luminescence; inhibition, % at 12.5 µM; 6,200 tested, 58% active; AID 488915
SENP7 conf = confirmation of human SENP7 protease inhibitors; shares compounds with SENP7 inh; recombinant SENP7, Z-RLRGG-aminoluciferin luminescence, 40 min; inhibition, % at 12.5 µM; 6,200 tested, 69% active
Casp3 select = caspase-3 inhibition (SENP selectivity assay). shares compounds with SENP7 inh. purified caspase-3, Z-DEVD-aminoluciferin luminescence, 60 min. inhibition, % at 12.5 µM. 6,200 tested, 60% active. AID 488918;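 active = mean inhibition above about 50%, limit read from the data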;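 also: plate controls were enzyme with DMSO for no effect and wells without caspase-3 for full effect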
Target sequence (P42574 28-227 limits assumed): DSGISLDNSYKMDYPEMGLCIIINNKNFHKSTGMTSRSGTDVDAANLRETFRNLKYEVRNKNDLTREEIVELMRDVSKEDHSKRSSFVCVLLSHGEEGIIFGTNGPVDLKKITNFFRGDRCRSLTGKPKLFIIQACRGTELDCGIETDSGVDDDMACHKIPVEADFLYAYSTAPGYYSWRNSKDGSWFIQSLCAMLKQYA
SENP luc ctr = luminescence interference (SENP counter-screen) | Pre-incubated SENP8/Z-RLRGG-aminoluciferin, luciferase luminescence interference | 6,200 tested, 39% active | inhibition, % at 12.5 µM | shares compounds with SENP7 inh | AID 488919;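 active = mean inhibition above about 50% when retested at one dose, limit read from the data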;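 also: plate controls were DMSO wells with completed reaction for no effect and substrate without enzyme for full effect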
Starred values were filed as active, the others as inactive; / = no result given.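 The calls were made as follows, unless noted: active = mean inhibition above about 50% in the one-dose retest (limit read from the data); inactive = the rest.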

SMILES | Platelet DG rel | SENP8 block-1 | SENP1 inh | SENP8 block-2 | SENP6 inh | SENP7 inh | SENP8 confirm | SENP6 confirm | SENP7 conf | Casp3 select | SENP luc ctr
CC(C(=O)O)c1ccc(N2Cc3ccccc3C2=O)cc1 (centres undefined) | 7 | 46 | 2 | -13 | 54* | 41 | 26 | 23 | 72* | 78* | 55*
CC(CCc1ccccc1)NC(=O)C(Cc1ccccc1)NS(=O)(=O)c1cccs1 (centres undefined) | 2 | 5 | 0 | 13 | 2 | 80* | -30 | -18 | -8 | -6 | -9
Cc1cc(C)cc(NC(=S)Nc2cccc3ccccc23)c1 | 3 | 59* | -14 | -391 | 71* | 26 | -3 | 2 | 1 | 6 | 7
Cn1cccc1C(=O)NCc1ccc(Cl)cc1 | 13 | -4 | 4 | 6 | -7 | 2 | / | / | / | / | /
COC(=O)c1c(NC(=O)c2cccs2)sc2c1CCC(C)C2 (centres undefined) | 0 | -7 | 0 | -396 | -4 | -4 | / | / | / | / | /
CCOC(=O)Cc1csc(NC(=O)c2c(C)noc2C)n1 | 1 | -1 | 26 | -10 | -5 | -1 | / | / | / | / | /
O=C(COC(=O)Cn1cnc2ccccc21)Nc1cc2c(cc1Cl)C(=O)c1ccccc1C2=O | -1 | 61* | 5 | 16 | 71* | 90* | 58* | 67* | 86* | 73* | 14
c1ccc(-c2ccc(-c3ccncn3)cc2)cc1 | 2 | 51* | -2 | -99 | 61* | 84* | 6 | 16 | 32 | 26 | 11
COc1ccc(C)cc1NC(=O)c1cc2ccccc2o1 | -1 | -8 | 3 | 6 | -5 | -4 | / | / | / | / | /
COc1ccc(N/C=C\C(=O)c2ccc3c(c2)OCO3)cc1 | 15 | 51* | -19 | -147 | 76* | 78* | 15 | 44 | 65* | 54* | 22
COC(=O)c1ccc(C(=O)Nc2ccc3nc(-c4ccncc4)[nH]c3c2)cc1 | -6 | -8 | 24 | -2 | 11 | -6 | / | / | / | / | /
Cc1ccc(OCCOC(=O)c2sc(=S)n(C)c2C)cc1 | -2 | -3 | 0 | 11 | -3 | 9 | / | / | / | / | /
Fc1ccccc1-c1nc(-c2ccncc2)no1 | -8 | 77* | 2 | 15 | 85* | 84* | 82* | 84* | 98* | 90* | 72*
CCN(CC)S(=O)(=O)c1ccc(NC(=O)C(C)N(c2ccc(OC)cc2)S(C)(=O)=O)cc1 (centres undefined) | 1 | 1 | 0 | 0 | 1 | -1 | / | / | / | / | /
COc1cccc(/C=C/C(=O)OCC(=O)c2ccc(C)c(C)c2)c1OC | / | 5 | 2 | -400 | -1 | 2 | / | / | / | / | /
COc1ccc(Cl)cc1NC(=O)c1cnc2sccn2c1=O | -16 | -8 | -1 | -309 | -12 | -15 | / | / | / | / | /
Cc1cccc(-c2nc(=S)c3c(o2)CCCC3)c1 | 5 | 52* | 1 | 5 | 62* | 72* | 52* | 49 | 76* | 43 | 51*
Cc1cnc(NC(=O)COc2ccccc2Cl)s1 | 27 | 77* | 3 | 13 | 90* | 92* | 66* | 91* | 99* | 90* | 30
COc1ccccc1C(CNC(=O)C1CCN(C(=O)Nc2ccccc2)CC1)N1CCCC1 (centres undefined) | / | -7 | -1 | 11 | -1 | -4 | / | / | / | / | /
Cc1ccc(NC2Sc3ccccc3NC2=O)cc1 (centres undefined) | -5 | 53* | -3 | 9 | 77* | 30 | 53* | 41 | 68* | 57* | 55*
O=C(/C=C/c1ccco1)Nc1ccc(N2CCCC2)cc1 | 4 | 43 | -4 | 28 | 63* | 68* | 39 | 32 | 57* | 21 | 27
COc1ccc(-c2cc(=O)c3ccccc3s2)cc1 | 2 | 84* | 2 | -8 | 93* | -9 | 60* | 91* | 99* | 82* | 59*
CSc1ccccc1C(=O)Nc1ccc2c(c1)CCC2 | -1 | 42 | -1 | 6 | 52* | 49 | 47 | 44 | 77* | -6 | 54*
COc1ccc(-c2nc(C#N)c(N3CCCCC3)o2)cc1 | -8 | -7 | 3 | -304 | -9 | 0 | / | / | / | / | /
CCN(CC)CC(O)Cn1c(C)c(-c2ccccc2)c2cc([N+](=O)[O-])ccc21 (centres undefined) | 11 | -2 | 6 | 20 | 5 | 2 | / | / | / | / | /
SMILES | Platelet DG rel | SENP8 block-1 | SENP1 inh | SENP8 block-2 | SENP6 inh | SENP7 inh | SENP8 confirm | SENP6 confirm | SENP7 conf | Casp3 select | SENP luc ctr
O=c1c2ccccc2nc2sc3ccccc3n12 | / | 74* | 1 | -74 | 79* | 87* | 58* | 56* | 70* | 72* | 31
N=c1cc(C2(O)CCCCC2)n2c(nc3ccccc32)s1 | 19 | 26 | 1 | 9 | 62* | 58* | 43 | 42 | 80* | 62* | 54*
CCOC(=O)CC(NC(=O)CCS(=O)(=O)c1ccc2c(c1)n(C)c(=O)c(=O)n2C)c1ccc(C)cc1 (centres undefined) | -3 | 5 | -1 | -123 | -5 | 0 | / | / | / | / | /
O=C(Nc1nc2ccc(F)cc2s1)c1cccs1 | 3 | 92* | 0 | -95 | 91* | 95* | 67* | 96* | 103* | 93* | 81*
O=C(NNc1ccccc1[N+](=O)[O-])Nc1ccc(F)cc1F | -4 | 0 | -22 | 25 | -4 | 6 | / | / | / | / | /
CCOc1ccc2nc(NC(=O)Cc3cccs3)sc2c1 | -11 | 26 | 1 | 0 | 64* | 47 | 57* | 54* | 80* | 32 | 14
COc1ccc(Cn2c(O)c(C=Nc3ccc(O)cc3)c3ccccc3c2=O)cc1 | 30 | 3 | -26 | -24 | 67* | 47 | 5 | 36 | 10 | 4 | 0
CCNc1nc(NOC)nc(OCC#N)n1 | 6 | 3 | 3 | 15 | 5 | 15 | / | / | / | / | /
O=C(NCCCN1CCCC1=O)C1CCC(CNS(=O)(=O)c2ccc(Cl)cc2)CC1 (centres undefined) | 3 | -5 | 1 | 18 | -8 | -13 | / | / | / | / | /
O=C(CN1CCC(n2nnc3cc(F)ccc32)CC1)NCCc1nc2ccccc2[nH]1 | 7 | 2 | 0 | 13 | 14 | 52* | 10 | 9 | 3 | -3 | -2
